Measurements: ChEMBL document CHEMBL3351780, “Novel hybrids of metronidazole and quinolones: synthesis, bioactive evaluation, cytotoxicity, preliminary antimicrobial mechanism and effect of metal ions on their transportation by human serum albumin” (Eur J Med Chem, 2014)
In brackets after ≈: the same amount, converted by molar mass. Activity calls are given as the source filed them. No cut-off for these calls is given here.

Tests used:
Streptococcus pneumoniae = assay: Antibacterial activity against Streptococcus pneumoniae by two-fold serial dilution method; assay type: functional
How it was run: (§1)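 Standard two-fold serial dilution in 96-well microtest plates following NCCLS. Top dilutions printed as 32, 16, 8, 4, 2, 1, 0.5 ug/mL. Wells inoculated and held at 37 °C for 24 h. Growth judged visually and by spectrophotometer, in triplicate. MIC is the lowest concentration giving complete growth inhibition.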

Micrococcus luteus = assay: Antibacterial activity against Micrococcus luteus by two-fold serial dilution method; assay type: functional; how it was run: as §1
Staphylococcus aureus [1] = assay: Antibacterial activity against methicillin-resistant Staphylococcus aureus N315 by two-fold serial dilution method; assay type: functional
How it was run: (§2)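 MIC read as the lowest concentration giving complete growth inhibition. Two-fold serial dilutions were made in 96-well plates following NCCLS, giving a series down to 0.5 µg/mL (…32, 16, 8, 4, 2, 1, 0.5). Plates were inoculated and incubated at 37 °C for 24 h. A DMSO-with-inoculum control without drug was included. Growth was monitored visually and spectrophotometrically, in triplicate.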

Staphylococcus aureus [2] = assay: Antibacterial activity against Staphylococcus aureus ATCC 25923 by two-fold serial dilution method; assay type: functional; how it was run: as §1
Bacillus spizizenii = assay: Antibacterial activity against Bacillus subtilis ATCC 6633 by two-fold serial dilution method; assay type: functional; how it was run: as §1
Pseudomonas aeruginosa = assay: Antibacterial activity against Pseudomonas aeruginosa by two-fold serial dilution method; assay type: functional; how it was run: as §1
Escherichia coli = assay: Antibacterial activity against Escherichia coli DH52 by two-fold serial dilution method; assay type: functional; how it was run: as §1
Shigella dysenteriae = assay: Antibacterial activity against Shigella dysenteriae by two-fold serial dilution method; assay type: functional; how it was run: as §2
[3] = Antibacterial activity against Eberthella typhosa by two-fold serial dilution method; assay type: functional; how it was run: as §2
Cyberlindnera jadinii = assay: Antifungal activity against Candida utilis after 24 hrs by microbroth dilution method; assay type: functional; settings: Williopsis jadinii
How it was run: (§3)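 Spore suspension prepared in sterile distilled water from one-day-old cultures on Sabouraud agar, final 1-5 x 10^3 spores/mL. Compounds were serially diluted in RPMI 1640 to give eleven dilutions. Incubation at 35 °C for 24 h. Growth read visually and spectrophotometrically, in triplicate. MIC is the lowest concentration with complete inhibition.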

Saccharomyces cerevisiae = assay: Antifungal activity against Saccharomyces cerevisiae after 24 hrs by microbroth dilution method; assay type: functional; how it was run: as §3
Candida albicans = assay: Antifungal activity against Candida albicans ATCC 76615 after 24 hrs by microbroth dilution method; assay type: functional; settings: ATCC 76615, 24 h; how it was run: as §3
Pichia norvegensis = assay: Antifungal activity against Candida mycoderma after 24 hrs by microbroth dilution method; assay type: functional
[4] = Dissociation constant, pKa of the compound by UV-spectroscopy; assay type: physicochemical
How it was run: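 DMSO stock at 4.0 × 10^-3 mol/L added to 2 mL of buffer, then shaken 10 min at room temperature. Buffers were acetate (pH 4.0–5.0), MES (5.5–6.5), HEPES (7.0–8.0) and CHES (8.5–9.4), each from 500 mM stocks. Scans ran 210–400 nm and were normalized. Absolute differences from the acid spectrum were summed at 244 and 308 nm, plotted against pH and fitted to obtain pKa.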

[5] = Octanol-water partition co-efficient, log P of the compound by shake flask method; assay type: physicochemical
[6] = Aqueous solubility of the compound by UV-spectrophotometry; assay type: physicochemical
Aspergillus flavus = assay: Antifungal activity against Aspergillus flavus ATCC 96918 after 24 hrs by microbroth dilution method
[7] = Cytotoxicity against human A549 cells assessed as cell viability at 256 ug/ml after 24 hrs by CCK-8 assay; assay type: cell-based; settings: read-out: Activity
How it was run: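 A549 cells were plated and allowed to attach for 24 h, then medium with the compound was added. The compound came from DMSO stocks diluted in medium to 8, 16, 32, 64, 128 and 256 µg/mL. Cells were kept at 37 °C in 5% CO2. Viability was read by CCK-8 absorbance at 450 nm against a drug-free control, three replicates.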

Calf thymus DNA = assay: Binding affinity to calf thymus DNA by UV-vis spectroscopy; assay type: nucleic-acid assay; settings: Bos taurus
How it was run: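 Calf thymus DNA held at a fixed concentration and titrated with increasing amounts of the compound. UV-vis absorption spectra were recorded at room temperature in 1.0 cm quartz cells, following the DNA band at 260 nm.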

Compound	MIC (Streptococcus pneumoniae) [µg/mL]	MIC (Micrococcus luteus) [µg/mL]	MIC (Staphylococcus aureus [1]) [µg/mL]	MIC (Staphylococcus aureus [2]) [µg/mL]	MIC (Bacillus spizizenii) [µg/mL]	MIC (Pseudomonas aeruginosa) [µg/mL]	MIC (Escherichia coli) [µg/mL]	MIC (Shigella dysenteriae) [µg/mL]	MIC [3] [µg/mL]	MIC (Cyberlindnera jadinii) [µg/mL]	MIC (Saccharomyces cerevisiae) [µg/mL]	MIC (Candida albicans) [µg/mL]	MIC (Pichia norvegensis) [µg/mL]	pKa [4]	logP [5]	solubility [6] [µg/mL]	MIC (Aspergillus flavus) [µg/mL]	viability at 24 h, 256 ug/ml [7] [%]	Activity (Calf thymus DNA)
Cc1ncc([N+](=O)[O-])n1CC(O)Cn1cc(C(=O)O)c(=O)c2cc(F)c(Cl)cc21 (stereo unspecified)	8 (≈ 18.8 µM)	64 (≈ 151 µM)	4 (≈ 9.42 µM)	32 (≈ 75.3 µM)	8 (≈ 18.8 µM)	16 (≈ 37.7 µM)	2 (≈ 4.71 µM)	16 (≈ 37.7 µM)	128 (≈ 301 µM)	512 (≈ 1210 µM)	128 (≈ 301 µM)	64 (≈ 151 µM)	256 (≈ 603 µM)	5.14	0.18	430 (≈ 1010 µM)	–	–	–
CCOC(=O)c1cn(CC2CO2)c2c(F)cccc2c1=O (racemic)	–	–	–	–	32 (≈ 110 µM)	–	–	–	2 (≈ 6.87 µM)	512 (≈ 1760 µM)	–	–	64 (≈ 220 µM)	–	–	–	512 (≈ 1760 µM)	–	–
CCOC(=O)c1cn(CC2CO2)c2cc(C(F)(F)F)ccc2c1=O (racemic)	–	–	–	–	31 (≈ 90.8 µM)	–	–	–	2 (≈ 5.86 µM)	512 (≈ 1500 µM)	–	–	32 (≈ 93.8 µM)	–	–	–	512 (≈ 1500 µM)	–	–
Cc1ccc2c(c1)c(=O)c(C(=O)O)cn2CC(O)Cn1cnc([N+](=O)[O-])c1 (stereo unspecified)	32 (≈ 85.9 µM)	8 (≈ 21.5 µM)	8 (≈ 21.5 µM)	0.5 (≈ 1.34 µM)	1 (≈ 2.69 µM)	1 (≈ 2.69 µM)	16 (≈ 43 µM)	4 (≈ 10.7 µM)	4 (≈ 10.7 µM)	256 (≈ 688 µM)	4 (≈ 10.7 µM)	16 (≈ 43 µM)	64 (≈ 172 µM)	–	–	–	–	> 83	–
CCn1cc(C(=O)O)c(=O)c2cc(F)c(N3CCNCC3)cc21 [NORFLOXACIN]	1 (≈ 3.13 µM)	–	–	–	1 (≈ 3.13 µM)	–	–	–	4 (≈ 12.5 µM)	–	–	–	–	–	–	–	–	–	Active
O=C(O)c1cn(CC(O)Cn2cnc([N+](=O)[O-])c2)c2cc(C(F)(F)F)ccc2c1=O (stereo unspecified)	16 (≈ 37.5 µM)	8 (≈ 18.8 µM)	4 (≈ 9.38 µM)	4 (≈ 9.38 µM)	4 (≈ 9.38 µM)	8 (≈ 18.8 µM)	2 (≈ 4.69 µM)	4 (≈ 9.38 µM)	4 (≈ 9.38 µM)	128 (≈ 300 µM)	32 (≈ 75.1 µM)	128 (≈ 300 µM)	128 (≈ 300 µM)	–	–	–	–	–	–
O=C(O)c1cn(CC(O)Cn2cnc([N+](=O)[O-])c2)c2cc(Cl)c(F)cc2c1=O (stereo unspecified)	16 (≈ 39 µM)	8 (≈ 19.5 µM)	8 (≈ 19.5 µM)	16 (≈ 39 µM)	8 (≈ 19.5 µM)	4 (≈ 9.74 µM)	32 (≈ 77.9 µM)	16 (≈ 39 µM)	2 (≈ 4.87 µM)	256 (≈ 623 µM)	64 (≈ 156 µM)	128 (≈ 312 µM)	128 (≈ 312 µM)	–	–	–	–	–	–
Cc1ncc([N+](=O)[O-])n1CC(O)Cn1cc(C(=O)O)c(=O)c2cc(Cl)cc(Cl)c21 (stereo unspecified)	16 (≈ 36.3 µM)	16 (≈ 36.3 µM)	32 (≈ 72.5 µM)	16 (≈ 36.3 µM)	8 (≈ 18.1 µM)	8 (≈ 18.1 µM)	32 (≈ 72.5 µM)	16 (≈ 36.3 µM)	32 (≈ 72.5 µM)	256 (≈ 580 µM)	64 (≈ 145 µM)	128 (≈ 290 µM)	256 (≈ 580 µM)	5.26	0.22	350 (≈ 793 µM)	–	–	–
